Measurements taken from ChEMBL document CHEMBL4138124, “Antineoplastic Agents. 605. Isoquinstatins” (2018).
Numbered stars: 1 amine (or outer) side, 2 acyl side, 3 side chain; on linkers, the order of the positions; unused ones are H or OH. Square brackets hold non-standard residues; d marks the D form. Peptide text beside a SMILES is read from it. * marks the point of attachment. Dolaproine = CO[C@@H]([C@@H]1CCCN1)[C@@H](C)C(=O)O; Hexanoyl(6-maleimido) = O=C1C=CC(=O)N1CCCCCC(=O)*; Dil = CC[C@H](C)[C@H](NC)[C@@H](CC(=O)O)OC; PABC = O=C(OCc1ccc(N[*:1])cc1)[*:2]; Cit = NC(=O)NCCC[C@H](N)C(=O)O; NMeV = CN[C@H](C(=O)O)C(C)C; X1 = c1cc(CCN*)c2cnccc2c1; X2 = c1cc(CCN*)c2ccncc2c1; X3 = c1cc2ccc(CCN*)cc2cn1

How the values were obtained:
Assay type in all cases: functional
NCI-H460 = test: Growth inhibition of human NCI-H460 cells after 48 hrs by SRB assay; conditions: NCI-H460, 48 h
How it was run: (§1)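 Cells grown in RPMI1640 with 5% fetal bovine serum, seeded in 96-well plates and incubated 24 h before serial dilutions of compound were added. After a further 48 h, cells were fixed with trichloroacetic acid, stained with sulforhodamine B and read on a plate reader. GI50 (concentration giving 50% reduction in net protein increase) was calculated from optical density data.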

DU-145 = test: Growth inhibition of human DU145 cells after 48 hrs by SRB assay; conditions: DU-145, 48 h; how it was run: as §1
MCF7 = test: Growth inhibition of human MCF7 cells after 48 hrs by SRB assay; conditions: MCF7, 48 h; how it was run: as §1
BXPC-3 = test: Growth inhibition of human BxPC3 cells after 48 hrs by SRB assay; conditions: BXPC-3, 48 h; how it was run: as §1
SF-268 = test: Growth inhibition of human SF268 cells after 48 hrs by SRB assay; conditions: SF-268, 48 h; how it was run: as §1
KM-20L2 = test: Growth inhibition of human KM20L2 cells after 48 hrs by SRB assay; conditions: KM-20L2, 48 h; how it was run: as §1

| SMILES | GI50 (NCI-H460) [nM] | GI50 (DU-145) [nM] | GI50 (MCF7) [nM] | GI50 (BXPC-3) [nM] | GI50 (SF-268) [nM] | GI50 (KM-20L2) [nM] |
| --- | --- | --- | --- | --- | --- | --- |
| CC[C@H](C)[C@@H]([C@@H](CC(=O)N1CCC[C@H]1[C@H](OC)[C@@H](C)C(=O)NCCc1cccc2ccncc12)OC)N(C)C(=O)[C@@H](NC(=O)[C@H](C(C)C)N(C)C)C(C)C | 9.03 | 0.053 | 0.133 | 4.25 | 0.07 | 0.146 |
| CC[C@H](C)[C@@H]([C@@H](CC(=O)N1CCC[C@H]1[C@H](OC)[C@@H](C)C(=O)NCCc1cccc2ccncc12)OC)N(C)C(=O)[C@@H](NC(=O)[C@H](C(C)C)N(C)C(=O)OCc1ccc(NC(=O)[C@H](CCCNC(N)=O)NC(=O)[C@@H](NC(=O)CCCCCN2C(=O)C=CC2=O)C(C)C)cc1)C(C)C ({Hexanoyl(6-maleimido)}-V[Cit][PABC][NMeV]V[Dil][Dolaproine]-X1) | 2240 | 23.2 | 22.4 | 524 | 16.5 | 32.2 |
| CC[C@H](C)[C@@H]([C@@H](CC(=O)N1CCC[C@H]1[C@H](OC)[C@@H](C)C(=O)NCCc1ccc2ccncc2c1)OC)N(C)C(=O)[C@@H](NC(=O)[C@@H](NC)C(C)C)C(C)C (H-[NMeV]V[Dil][Dolaproine]-X3) | 54.2 | 0.122 | 0.149 | 44.7 | 0.325 | 0.569 |
| CC[C@H](C)[C@@H]([C@@H](CC(=O)N1CCC[C@H]1[C@H](OC)[C@@H](C)C(=O)NCCc1cccc2cnccc12)OC)N(C)C(=O)[C@@H](NC(=O)[C@@H](NC)C(C)C)C(C)C (H-[NMeV]V[Dil][Dolaproine]-X2) | 42 | 0.677 | 0.095 | 11 | 0.132 | 0.271 |
| CC[C@H](C)[C@@H]([C@@H](CC(=O)N1CCC[C@H]1[C@H](OC)[C@@H](C)C(=O)NCCc1ccc2ccncc2c1)OC)N(C)C(=O)[C@@H](NC(=O)[C@H](C(C)C)N(C)C(=O)OCc1ccc(NC(=O)[C@H](CCCNC(N)=O)NC(=O)[C@@H](NC(=O)CCCCCN2C(=O)C=CC2=O)C(C)C)cc1)C(C)C ({Hexanoyl(6-maleimido)}-V[Cit][PABC][NMeV]V[Dil][Dolaproine]-X3) | 448 | 15.7 | 18 | 149 | 9.72 | 32.2 |
| CC[C@H](C)[C@@H]([C@@H](CC(=O)N1CCC[C@H]1[C@H](OC)[C@@H](C)C(=O)NCCc1ccc2ccncc2c1)OC)N(C)C(=O)[C@@H](NC(=O)[C@H](C(C)C)N(C)C)C(C)C | 9.3 | 0.033 | 0.186 | 4.39 | 0.068 | 0.399 |
| CC[C@H](C)[C@@H]([C@@H](CC(=O)N1CCC[C@H]1[C@H](OC)[C@@H](C)C(=O)NCCc1ccc2cccnc2c1)OC)N(C)C(=O)[C@@H](NC(=O)[C@H](C(C)C)N(C)C)C(C)C | 1.19 | – | – | – | 0.03 | – |
| CC[C@H](C)[C@@H]([C@@H](CC(=O)N1CCC[C@H]1[C@H](OC)[C@@H](C)C(=O)NCCc1cccc2cnccc12)OC)N(C)C(=O)[C@@H](NC(=O)[C@H](C(C)C)N(C)C)C(C)C | 17.3 | 2.79 | 0.279 | 7.31 | 0.266 | 0.385 |
| CC[C@H](C)[C@@H]([C@@H](CC(=O)N1CCC[C@H]1[C@H](OC)[C@@H](C)C(=O)NCCc1cccc2ccncc12)OC)N(C)C(=O)[C@@H](NC(=O)[C@@H](NC)C(C)C)C(C)C (H-[NMeV]V[Dil][Dolaproine]-X1) | 122 | 0.42 | 0.271 | 40.6 | 0.135 | 0.542 |
| CC[C@H](C)[C@@H]([C@@H](CC(=O)N1CCC[C@H]1[C@H](OC)[C@@H](C)C(=O)NCCc1cccc2cnccc12)OC)N(C)C(=O)[C@@H](NC(=O)[C@H](C(C)C)N(C)C(=O)OCc1ccc(NC(=O)[C@H](CCCNC(N)=O)NC(=O)[C@@H](NC(=O)CCCCCN2C(=O)C=CC2=O)C(C)C)cc1)C(C)C ({Hexanoyl(6-maleimido)}-V[Cit][PABC][NMeV]V[Dil][Dolaproine]-X2) | 396 | 26.9 | 21.7 | 307 | 9.72 | 30.7 |
